APP 5'UTR act: activators of APP 5'UTR luciferase reporter, primary screen, SH-SY5Y cells; SH-SY5Y APP 5'UTR luciferase reporter, luminescence; zero percent = DMSO vehicle wells; activation, % at 2 µM; actives 1% (n = 190,000);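 active = activation above a set limit, based on mean plus 3 SD of controls, cut at about 140% in these data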
STAT1 activator: STAT1 signaling activators, primary screen, cell-based, HTS, luciferase reporter | activation (% of control), % at 5.5 µM | NIH 3T3 STAT1-luciferase reporter, IFN-gamma, luminescence; 100% = IFN-gamma alone, no compound | AID 932, 2007 | actives 2.6% (n = 200,000);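 active = activation above the screen-wide mean activation plus 3 SD, cut at about 130% in these data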
NF-kB expr up: activators of NF-kB expression in neurons, primary screen, cell-based, HTS. human neuronal cells, NF-kB reporter expression; stronger effect = higher value. fold change at 12.5 µM. actives 1.6% (n = 190,000); in the data active = fold change above about 3.3
FLuc inhib CS: firefly luciferase enzyme inhibitors, primary screen, artefact control for luciferase-based inhibitor screens, biochemical, luminescence, ATPLite. Luciferin 4-monooxygenase (Photinus pyralis), P08659. 10 min. inhibition, % at 10 µM. actives 1.5% (n = 200,000). AID 1006, 2008;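 active = inhibition above about 50% when tested at 10 µM, limit read from the data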
Target sequence (P08659 whole entry, looked up): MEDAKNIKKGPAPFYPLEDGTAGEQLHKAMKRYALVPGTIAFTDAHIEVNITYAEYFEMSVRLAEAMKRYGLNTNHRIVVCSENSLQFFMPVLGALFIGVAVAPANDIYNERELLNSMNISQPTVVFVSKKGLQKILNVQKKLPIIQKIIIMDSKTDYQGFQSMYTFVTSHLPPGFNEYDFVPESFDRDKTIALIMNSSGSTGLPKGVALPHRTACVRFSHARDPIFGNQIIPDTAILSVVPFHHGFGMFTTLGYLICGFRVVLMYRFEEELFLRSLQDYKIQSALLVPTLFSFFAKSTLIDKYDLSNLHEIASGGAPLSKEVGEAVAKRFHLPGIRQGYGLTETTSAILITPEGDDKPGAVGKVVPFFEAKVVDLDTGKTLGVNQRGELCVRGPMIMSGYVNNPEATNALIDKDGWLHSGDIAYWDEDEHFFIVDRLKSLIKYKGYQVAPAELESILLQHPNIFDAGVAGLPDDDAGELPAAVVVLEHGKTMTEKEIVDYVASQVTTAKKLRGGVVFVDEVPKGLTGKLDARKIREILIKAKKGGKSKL
FLuc act counter: FLuc activators, initial screening, artefact control for FLuc-dependent activation tests, biochemical, ATPlite luminescence; Luciferin 4-monooxygenase (Photinus pyralis), P08659; ATPlite luciferase biochemical, 10 min; 0 = ATP-free wells, 1 = DMSO control; activation factor at 10 µM; 200,000 tested, under 10 active; AID 1027, 2008;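 active = luciferase activation factor, scaled between plate controls, of at least 2 with compound at 10 µM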
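Assay system: Luciferase/luciferin detection reagent, cell-free biochemical luciferase assay / Read-out: luciferase activation / Benchmarks: No-ATP low control, compound-free enzyme-plus-ATP high control / Medium: PBS buffer for ATP / Detection: luminescence measurement of luciferase light output / Schedule: 10 min at ambient temperature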
Each line names hits and unclear results; the compound was inactive in the other large screens. Hits are enriched below; roughly 4.1% of the tested compounds scored in any of these assays.

Cc1ccc(C(=O)O/N=C(\N)c2cccnc2)cc1[N+](=O)[O-]	FLuc inhib CS 74.6
CCN(CC)c1ccc(C=C2C(=O)OC3(CCCC3)OC2=O)cc1	none
NC(=O)c1c(NC(=O)c2ccncc2)sc2c1CCCC2	none
Cc1cccc(NC(=O)c2ccccn2)c1C	none
O=C(Nc1ccc2oc(-c3ccc4ccccc4c3)nc2c1)c1ccc2c(c1)OCCO2	none
CS(=O)(=O)N(CC(=O)NCCSCc1c(F)cccc1Cl)c1ccc2c(c1)OCO2	none
O=C(N/N=C\c1ccc(Cl)cc1)c1sccc1-n1cccc1	none
N#Cc1ccc(Oc2ccc(-c3cnc4ccccc4n3)cc2)cc1C#N	none
COc1ccccc1NS(=O)(=O)c1cc(N)ccc1N1CCCCC1	none
O=C(N/N=C1\CCc2ccccc21)c1ccncc1	STAT1 activator 130
CCCc1nnc(NC(=O)c2cccc(OC)c2)s1	STAT1 activator 134
O=C(Nc1ccc(Cl)cc1)N1CCc2ccccc2C1	STAT1 activator 139
CN(C)c1ccc(/C=N/O)cc1	none
CCc1nnc(NC(=O)c2csc3c2CCC(C)C3)s1 (stereo unspecified)	APP 5'UTR act 145
COc1ccc(NC(=O)c2cccnc2)c([N+](=O)[O-])c1	none
Cc1ccc(O)c(C2=Nc3ccccc3C2(C)C)c1	STAT1 activator 147
CCOC(=O)Nc1sc2c(c1C#N)CCC(C)C2 (stereo unspecified)	STAT1 activator 132.4, NF-kB expr up 3.93
Cc1ccc(OCC(=O)N/N=C\c2cn(Cc3ccccc3)c3ccccc23)cc1C	none
O=C1c2ccccc2C(=O)C1c1nccc2ccccc12	NF-kB expr up 3.56, FLuc inhib CS 89.9
CCCOc1ccc(/C=N/NC(=O)C(C)Sc2ccccn2)cc1OCC (stereo unspecified)	none
Cc1ccc(C2Oc3ccccc3C3=C2C(c2cccs2)n2ncnc2N3)cc1 (stereo unspecified)	none
c1ccc(NCC2OCc3ccccc3CO2)cc1	STAT1 activator 136
CCOc1ccc(-c2cc(N3C(=O)Nc4ccccc4N3O)on2)cc1	FLuc inhib CS 76
Cc1ccc(Oc2ccc(Oc3ccc(C)cc3)nn2)cc1	none
Oc1ccc(Cl)cc1CNc1ccc(Br)cn1	NF-kB expr up 4.9
CN(C)C=Nc1ncc2c3ccccc3n(CCN(C)C)c2c1C#N	none
CCc1ccc(C(=O)COC(=O)c2nn(C)c(=O)c3ccccc23)cc1	none
CCOc1ccc(NC(=O)c2ccccc2CO)cc1	none
Cc1cccc(/C=N\Nc2cn[nH]c(=O)c2Cl)c1	none
COc1ccc(-n2c(C)cc(C3=NNC(=NC4CC4)SC3)c2C)cc1	none
CC(=O)c1sc(NC(=O)c2ccc(C)c(C)c2)nc1C	APP 5'UTR act 172, STAT1 activator 147
COc1cccc(-c2nnc(NC(=O)c3cccs3)s2)c1	STAT1 activator 138
Cc1ccc(NC(=O)c2ccc(Cl)nc2)cc1	STAT1 activator 131
COC(=O)C1=C(C)Nc2nnnn2C1c1ccco1 (stereo unspecified)	none (no result: APP 5'UTR act)
Cc1cc(NS(=O)(=O)c2ccc(NC(=O)/C=C/c3ccc(C)o3)cc2)nc(C)n1	none
CN(C(=O)Nc1ccc(Cl)cc1Cl)C1CCCC1	STAT1 activator 135
CN1CCN(C(=O)c2cn(-c3ccccc3)nc2-c2cccs2)CC1	none
Cc1ccc(N/C=C/C(=O)c2cccs2)cc1	APP 5'UTR act 214, FLuc inhib CS 97
COc1cccc(CN2CCN(Cc3[nH]c4ccccc4c3C)CC2CCO)c1 (stereo unspecified)	none
c1ccc2c(-c3c[nH]c4ccccc34)c3ccccc3nc2c1	none
COc1ccc(-c2nnc(NC(=O)C(C)C)s2)c(OC)c1	STAT1 activator 133
CC(C)c1ccc(NC(=O)c2cccc(Br)c2)cc1	STAT1 activator 140
CN(C)/C=C(\C#N)S(=O)(=O)c1ccccc1	none (no result: NF-kB expr up)
CCc1ccc(C(=O)COC(=O)c2n[nH]c3ccccc23)cc1	NF-kB expr up 5.5, FLuc inhib CS 63
CCN(CC)c1ccc(/C=C(\C#N)c2ccccn2)cc1	APP 5'UTR act 160, FLuc inhib CS 85
O=C(NN(c1ccccc1)c1ccccc1)c1ccc([N+](=O)[O-])o1	NF-kB expr up 3.55
CCCn1c(C)cc(C(=O)COC(=O)c2nccnc2N)c1C	FLuc inhib CS 78
CN(C)c1ccc(Nc2nc(-c3cccnc3)cs2)cc1	APP 5'UTR act 188, STAT1 activator 147, NF-kB expr up 4.3, FLuc inhib CS 78
CCC(C)C(NC(=O)C(N)CC(C)C)C(=O)NC(CCC(=O)OCc1ccccc1)C(N)=O (stereo unspecified)	none
COc1cccc(C=Nc2ccc3c(c2)OCCO3)c1O	FLuc inhib CS 96
NC(=O)c1cc(Cc2ccccc2)sc1NC(=O)c1ccco1	STAT1 activator 142, NF-kB expr up 3.4
COc1ccc2c(CSc3nc4nc(C)cc(C)n4n3)cc(=O)oc2c1	NF-kB expr up 4.2
Cc1cccc(NC(=O)c2onc3c2CCCC3)n1	APP 5'UTR act 158, FLuc inhib CS 92
CCOc1ncccc1C(=O)OCc1ccc(C(=O)OC)cc1	STAT1 activator 130
Cc1ccc2nc(-c3ccc(O)cc3)c(Nc3ccc4c(c3)OCCO4)n2c1	none
O=C(Nc1ccccc1)c1ccc(CSc2ccccn2)cc1	APP 5'UTR act 197, STAT1 activator 133
O=C(CNC(=O)c1ccccc1O)N/N=C/c1cc(Br)ccc1OC(=O)/C=C/c1ccco1	none
Nc1ccccc1C(=O)/C=C/c1ccc2c(c1)OCO2	NF-kB expr up 7.2, FLuc inhib CS 62
O=C(/C=C/c1ccccc1)c1ccccc1	none
CC(=O)N1C(=O)N(C(C)=O)C2C1N(C(C)=O)C(=O)N2C(C)=O (stereo unspecified)	none
Cc1cc(C(F)F)n2ncc(C(=O)N3CCC(C(N)=O)CC3)c2n1	none
CC(C)(C)C(=O)Nc1nnc(Cc2ccccc2)s1	none
COc1ccc(OCC(=O)N/N=C/c2ccc(N(C)C)cc2)cc1	FLuc inhib CS 62.8
O=C(Nc1cccc2ccccc12)/C(Cl)=C/c1ccccc1	none
CCCc1[nH][nH]c(=O)c1C(c1ccccc1)C(C#N)C#N (stereo unspecified)	none
CN(C)c1ccc(/C=N/NC(=O)CCCO)cc1	none
CN(C)/C=C/C(=O)c1cnc(-c2cccc(Cl)c2)s1	STAT1 activator 138
CC(C)(C)S(=O)(=O)c1cnc2c(-c3ccsc3)cnn2c1N	STAT1 activator 132
Cc1cc(NC(=O)c2ccc3c(c2)OCCO3)no1	NF-kB expr up 4, FLuc inhib CS 93
Cc1cc(C)c2c(N)c(C(=O)Nc3nccs3)sc2n1	FLuc inhib CS 94
Clc1ccc(Nc2nc(-c3cccnc3)cs2)cc1	none
N#Cc1c(/N=C/c2ccco2)sc2c1CCCCC2	STAT1 activator 138, FLuc inhib CS 94

Screens as filed in PubChem BioAssay.
